Measurements reported in PMC9313898 (Journal of Thrombosis and Haemostasis, 2022).
Entries after “also recorded” stand apart in the source; their conditions may differ.

Experiments:
[1] = tested on: New Zealand White rabbits; experiment: Arterial thrombosis; assay type: in vivo; settings: rabbit carotid artery FeCl2
[2] = tested on: New Zealand White rabbits; experiment: Ear bleeding time in the arterial FeCl2-injury rabbit model; assay type: in vivo
[3] = tested on: APTT in rabbit plasma; experiment: APTT clotting time in rabbit plasma; assay type: biochemical; settings: mean, n = 2–9
Procedure, shortened: (§1)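 Plasma came from untreated donor animals, collected into citrate, centrifuged at 2500 ×g for 20 min at 4°C, and stored at −20°C. Plasma was incubated with test compound (0–37.5 µM) for 3 min at 37°C, then with kaolin/cephalin APTT reagent for 3 min. Clotting was started with 0.025 M CaCl₂ and timed on an automated coagulometer. EC₁₅₀ is the concentration giving a 1.5‑fold APTT increase.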

[4] = tested on: APTT in plasma of monkeys; experiment: APTT clotting time in monkey plasma; assay type: biochemical
[5] = tested on: APTT in dog plasma; experiment: APTT clotting time in dog plasma; assay type: biochemical; settings: mean, n = 2–9
Procedure, shortened: as §1

[6] = tested on: APTT in guinea pig plasma; experiment: APTT clotting time in guinea pig plasma; assay type: biochemical; settings: mean, n = 2–9
Procedure, shortened: as §1

[7] = tested on: PT in rabbit plasma; experiment: Ex vivo PT in the rabbit liver-injury model
[8] = tested on: New Zealand White rabbits; experiment: Venous thrombosis; assay type: in vivo; settings: rabbit jugular vein FeCl2
Procedure, shortened: (§2)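 Male New Zealand White rabbits (2.7–3.0 kg) were anaesthetised with ketamine/xylazine, with the femoral artery and vein cannulated. Thirty min after i.v. dosing, the jugular vein was exposed to FeCl₂ (13% in 100 µl water) on filter paper for 5 min. After a further 30 min the injured vein was excised and the thrombus weighed. Ear bleeding time was recorded as the time bleeding stopped.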

[9] = tested on: New Zealand White rabbits; experiment: Arterio-venous shunt model in rabbits, prevention protocol; assay type: in vivo; settings: rabbit AV shunt; for Thrombus weight: mean (± SEM), control 14.8 (± 2) mg
Procedure, shortened: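 Male New Zealand White rabbits (2.7–3.0 kg) were anaesthetised with ketamine/xylazine (i.m. bolus, then ear‑vein infusion). A shunt joined the right carotid artery to the left jugular vein through a 4 cm polyethylene tube holding a 6 cm nylon‑wire loop. An i.v. bolus (0.3, 1 or 3 mg/kg) was given 10 min before opening. After 15 min the wire and thrombus were removed and weighed.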

[10] = tested on: New Zealand White rabbits; experiment: Rabbit liver-injury bleeding model; assay type: in vivo
Procedure, shortened: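 Male New Zealand White rabbits (2.5–3.3 kg) were anaesthetised with ketamine/xylazine and kept at 37°C. A 1 × 1 cm triangular wedge was cut from the liver edge. Pre‑weighed swabs were applied at 30‑s intervals for up to 30 min to give bleeding time and blood loss.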

[11] = tested on: New Zealand White rabbits; experiment: Ear bleeding time in the AV shunt model, prevention protocol; assay type: in vivo; settings: rabbit AV shunt, any dose (0.3, 1, 3 mg/kg iv) or time point
[12] = tested on: New Zealand White rabbits; experiment: Gum bleeding time in rabbits; assay type: in vivo; settings: rabbit; intravenous asundexian
Procedure, shortened: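 Male New Zealand White rabbits (2.7–3.0 kg) were under ketamine/xylazine anaesthesia during the arterial FeCl₂‑injury thrombosis experiment. Test compound was given i.v., alone or with aspirin plus ticagrelor. Ear bleeding time and, by an equivalent technique, gum‑mucosa bleeding time were recorded as the time at which bleeding stopped.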

[13] = tested on: PT in human plasma; experiment: Prothrombin time in human plasma; assay type: biochemical; settings: 0–37.5 µM
Procedure, shortened: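 Human citrated plasma (pooled volunteer plasma or purchased) was incubated with test compound (0–37.5 µM) for 3 min at 37°C. It was then mixed with thromboplastin, and clotting time was measured at 37°C on an automated coagulometer.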

[14] = tested on: New Zealand White rabbits; experiment: Ear bleeding time in the venous FeCl2-injury rabbit model; assay type: in vivo; settings: asundexian 0.6, 2, or 6 mg/kg iv, any dose group
Procedure, shortened: as §2

[15] = tested on: New Zealand White rabbits; experiment: Arterio-venous shunt model in rabbits, intervention protocol; assay type: in vivo; settings: rabbit AV shunt
Procedure, shortened: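 Anaesthetised male New Zealand White rabbits (2.7–3.0 kg, ketamine/xylazine) carried a carotid‑artery to jugular‑vein shunt: a 4 cm polyethylene tube with a 6 cm nylon‑wire loop. Test compound was given as an i.v. bolus (1 or 5 mg/kg) via the femoral vein 10 min after the shunt was opened. The shunt ran 30 min, then the wire and attached thrombus were weighed.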

[16] = target: T1, FXIa (Oryctolagus cuniculus, UniProt G1SSQ6); experiment: Ex vivo FXIa inhibition in the arterial FeCl2-injury rabbit model; settings: mean (± SD) vs control group
Procedure, shortened: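 Anaesthetised male New Zealand White rabbits received oral test compound in the arterial FeCl₂‑injury model. Citrated blood was drawn at the start of the thrombosis experiment, centrifuged at 2500 ×g for 10 min at 4°C, and stored at −20°C. FXIa activity was measured by kaolin/cephalin activation (3 min, 37°C), then 400 µM AMC substrate plus 5.6 µM kallikrein inhibitor. The fluorescence slope over the first 5 min was compared with controls.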

[17] = tested on: APTT in mouse plasma; experiment: APTT clotting time in mouse plasma; assay type: biochemical; settings: mean, n = 2–9
Procedure, shortened: as §1

[18] = tested on: APTT in rat plasma; experiment: APTT clotting time in rat plasma; assay type: biochemical; settings: mean, n = 2–9
Procedure, shortened: as §1

[19] = tested on: APTT in pig plasma; experiment: APTT clotting time in pig plasma; assay type: biochemical; settings: mean, n = 2–9
Procedure, shortened: as §1

[20] = tested on: APTT in rabbit plasma; experiment: Ex vivo APTT in the rabbit liver-injury model
[21] = target: T1, FXIa; experiment: Ex vivo FXIa activity in the AV shunt model; settings: rabbit AV shunt; preventative and interventional iv treatment
[22] = cited from earlier work
[23] = apixaban 1 mg/kg iv + aspirin + ticagrelor
[24] = apixaban 3 mg/kg iv + aspirin + ticagrelor
[25] = dabigatran high dose (1 mg/kg iv)
[26] = dabigatran low dose (0.3 mg/kg iv)

T1 sequence (G1SSQ6 19-624): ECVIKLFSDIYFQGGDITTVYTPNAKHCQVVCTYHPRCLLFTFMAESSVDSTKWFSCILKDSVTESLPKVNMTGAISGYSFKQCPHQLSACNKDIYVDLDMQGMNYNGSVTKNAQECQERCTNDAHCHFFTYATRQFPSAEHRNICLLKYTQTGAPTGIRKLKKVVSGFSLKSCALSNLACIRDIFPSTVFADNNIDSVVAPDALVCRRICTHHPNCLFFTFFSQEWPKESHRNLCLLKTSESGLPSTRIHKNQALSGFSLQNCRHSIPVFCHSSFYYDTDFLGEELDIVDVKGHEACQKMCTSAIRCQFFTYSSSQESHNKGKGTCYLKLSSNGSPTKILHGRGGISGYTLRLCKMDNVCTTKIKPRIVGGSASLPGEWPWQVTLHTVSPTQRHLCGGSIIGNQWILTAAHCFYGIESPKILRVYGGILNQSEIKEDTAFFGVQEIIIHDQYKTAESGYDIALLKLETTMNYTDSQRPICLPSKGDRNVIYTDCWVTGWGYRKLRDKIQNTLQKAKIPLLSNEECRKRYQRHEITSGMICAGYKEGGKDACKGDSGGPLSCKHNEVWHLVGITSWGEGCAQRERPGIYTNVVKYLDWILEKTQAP

**Q.** Which results are given for `COc1ccc(-n2nc(C(N)=O)c3c2C(=O)N(c2ccc(N4CCCCC4=O)cc2)CC3)cc1` [apixaban, 1‐(4‐methoxyphenyl)‐7‐oxo‐6‐(4‐(2‐oxopiperidin‐1‐yl)phenyl)‐4,5,6,7‐tetrahydro‐1H ‐pyrazolo[3,4‐c]pyridine‐3‐carboxamide, reference compound]?
**A.** Additional reduction in thrombus weight on top of aspirin and ticagrelor [1, 23]: 46%; Additional reduction in thrombus weight on top of aspirin and ticagrelor [1, 24]: 83%; Increase of ear bleeding time vs aspirin and ticagrelor alone [2, 23]: 2.8 fold; Increase of ear bleeding time vs aspirin and ticagrelor alone [2, 24]: 6.6 fold

**Q.** Which “APTT prolongation, EC150” value [3] does the source give for `CC[C@@H](C(=O)Nc1ccc(C(N)=O)c(F)c1)n1cc(OC)c(-c2cc(Cl)ccc2-n2cc(C(F)(F)F)nn2)cc1=O` [asundexian] here?
**A.** 1.50 µM

**Q.** And the “Effect on APTT” value [4]?
**A.** prolonged

**Q.** What about the “APTT prolongation, EC150” value [5] of the same molecule?
**A.** 1.59 µM

**Q.** And the “Thrombus weight reduction vs control” value ([1]; asundexian 0.6 mg/kg iv bolus)?
**A.** 25%

**Q.** And the “Additional reduction in thrombus weight on top of aspirin and ticagrelor” value (“Additional reduction in thrombus weight” below) ([1]; asundexian 2 mg/kg iv + aspirin + ticagrelor)?
**A.** 32%

**Q.** What about the “Additional reduction in thrombus weight” value ([1]; asundexian 6 mg/kg iv + aspirin + ticagrelor) of the same molecule?
**A.** 70%

**Q.** And the “Additional reduction in thrombus weight” value ([1]; asundexian 12 mg/kg iv + aspirin + ticagrelor)?
**A.** 98%

**Q.** What about the “Thrombus weight reduction vs control” value ([1]; asundexian 20 mg/kg iv bolus) of the same molecule?
**A.** 88%

**Q.** What about the “Thrombus weight reduction vs control” value ([1]; oral 10 mg/kg, 2 h before, P < .05) of the same molecule?
**A.** 30%

**Q.** And the “Thrombus weight reduction vs control” value ([1]; oral 30 mg/kg, 2 h before, P < .001)?
**A.** 91%

**Q.** What about the “APTT prolongation, EC150” value [6] of the same molecule?
**A.** 2.13 µM

**Q.** What about the “Effect on PT” value ([7]; asundexian 6 and 12 mg/kg iv) of the same molecule?
**A.** no effect

**Q.** What about the “Thrombus weight reduction vs control” value ([8]; asundexian 0.6 mg/kg iv) of the same molecule?
**A.** 25%

**Q.** And the “Thrombus weight reduction vs control” value ([8]; asundexian 2 mg/kg iv)?
**A.** 74%

**Q.** And the “Thrombus weight reduction vs control” value ([8]; asundexian 6 mg/kg iv)?
**A.** 90%

**Q.** What about the “Thrombus weight reduction vs control” value ([9]; 0.3 mg/kg iv) of the same molecule?
**A.** 14%

**Q.** What about the “Thrombus weight reduction vs control” value ([9]; 1 mg/kg iv, P < .01) of the same molecule?
**A.** 59%

**Q.** And the Thrombus weight ([9]; 1 mg/kg iv)?
**A.** 6.1 (± 0.9) mg

**Q.** What about the “Thrombus weight reduction vs control” value ([9]; 3 mg/kg iv, P < .001) of the same molecule?
**A.** 71%

**Q.** What about the Thrombus weight ([9]; 3 mg/kg iv) of the same molecule?
**A.** 4.3 (± 0.5) mg

**Q.** What about the “Bleeding time vs controls” value ([10]; asundexian 6 and 12 mg/kg iv) of the same molecule?
**A.** neither 6 nor 12 mg/kg asundexian led to any significant effect; also recorded: no significant effect

**Q.** And the “Blood loss vs controls” value ([10]; asundexian 6 and 12 mg/kg iv)?
**A.** neither 6 nor 12 mg/kg asundexian led to any significant effect; also recorded: no significant effect

**Q.** And the “Ear bleeding time vs aspirin and ticagrelor alone” value ([2]; asundexian iv + aspirin + ticagrelor)?
**A.** did not further increase

**Q.** And the “Ear bleeding time vs control” value ([2]; oral asundexian 10 mg/kg and 30 mg/kg)?
**A.** no prolongation

**Q.** And the “Ear bleeding time vs control” value ([2]; prophylactic intravenous asundexian 0.6-20 mg/kg)?
**A.** no increase

**Q.** And the “Bleeding times following ear incision” value [11]?
**A.** not prolonged

**Q.** And the Gum bleeding time [12]?
**A.** no increase

**Q.** What about the “Effect on PT” value [13] of the same molecule?
**A.** little to no effect

**Q.** What about the Ear bleeding time [14] of the same molecule?
**A.** No ear bleeding time prolongation

**Q.** And the “Thrombus weight reduction vs control” value ([15]; 1 mg/kg iv, P < .05)?
**A.** 33%

**Q.** What about the “Thrombus weight reduction vs control” value ([15]; 5 mg/kg iv, P < .001) of the same molecule?
**A.** 62%

**Q.** And the Thrombus weight ([15]; 5 mg/kg iv, mean (± SEM), control 36.7 (± 3.2) mg)?
**A.** 14.0 (± 3.5) mg

**Q.** And the “Reduction of FXIa activity ex vivo” value ([16]; oral 10 mg/kg)?
**A.** 17% (± 22%)

**Q.** And the “Reduction of FXIa activity ex vivo” value ([16]; oral 30 mg/kg)?
**A.** 44% (± 29%)

**Q.** And the “APTT prolongation, EC150” value [17]?
**A.** >12.5 µM

**Q.** What about the “APTT prolongation, EC150” value [18] of the same molecule?
**A.** >12.5 µM

**Q.** And the “APTT prolongation, EC150” value [19]?
**A.** 0.51 µM

**Q.** And the APTT increase ([20]; asundexian high dose (12 mg/kg iv))?
**A.** 2.3 fold

**Q.** And the APTT increase ([20]; asundexian low dose (6 mg/kg iv))?
**A.** 1.7 fold

**Q.** What about the “Ex vivo FXIa activity” value [21] of the same molecule?
**A.** reduced FXIa activity

**Q.** With `[H]/N=C(/N)c1ccc(NCc2nc3cc(C(=O)N(CCC(=O)O)c4ccccn4)ccc3n2C)cc1` [dabigatran, reference compound] as the molecule, how does the PT increase [7, 25] read?
**A.** 1.7 fold

**Q.** And the PT increase [7, 26]?
**A.** 1.1 fold

**Q.** And the “Increase of bleeding time vs controls” value ([10]; dabigatran 0.3 mg/kg iv, control mean 5.7 min (340 s))?
**A.** approximately 5 fold

**Q.** And the Bleeding time ([10]; dabigatran 1 mg/kg iv, maximum observation period 30 min)?
**A.** > 30 min

**Q.** What about the APTT increase [20, 25] of the same molecule?
**A.** 2.2 fold

**Q.** What about the APTT increase [20, 26] of the same molecule?
**A.** 1.4 fold

**Q.** With `O=C(NC[C@H]1CN(c2ccc(N3CCOCC3=O)cc2)C(=O)O1)c1ccc(Cl)s1` [rivaroxaban, reference compound] as the molecule, how does the “Thrombus weight reduction (mean)” value ([1]; rivaroxaban iv 0.08 mg/kg +0.09 mg/kg/hour) read?
**A.** 51%

**Q.** And the “Thrombus weight reduction (mean)” value ([1]; rivaroxaban iv 0.24 mg/kg +0.27 mg/kg/hour)?
**A.** 77%

**Q.** What about the “Ear bleeding time vs control” value ([2]; rivaroxaban iv bolus + infusion, significant for the higher dose) of the same molecule?
**A.** prolonged

**Q.** With “Osocimab: fully human IgG1 antibody targeting coagulation factor XIa” as the molecule, how does the mean elimination half-life [22] read?
**A.** 30 to 44 days

B1: abelacimab: FXI antibody, dual inhibitor of factor XI and factor XIa (antibody, chains of the INN, looked up, V domains shown)
VH: QVQLLESGGGLVQPGGSLRLSCAASGFTFSTAAMSWVRQAPGKGLEWVSGISGSGSSTYYADSVKGRFTISRDNSKNTLYLQMNSLRAEDTAVYYCARELSYLYSGYYFDYWGQGTLVTVSS
VL: QSVLTQPPSASGTPGQRVTISCSGSSSNIGSNDVSWYQQLPGTAPKLLIYKNYNRPSGVPDRFSGSKSGTSASLAISGLQSEDEADYYCSAWDQRQFDVVFGGGTKLTVL
**Q.** Which elimination half-life [22] does the source give for B1 here?
**A.** 25 to 30 days
